Experimental data from ChEMBL document CHEMBL2440113, “Synthesis, radiofluorination, and in vivo evaluation of novel fluorinated and iodinated radiotracers for PET imaging and targeted radionuclide therapy of melanoma” (J Med Chem, 2013).

Tests used:
[1] = Stability of the compound in saline after 6 hrs; assay type: physicochemical; conditions: read-out: Stability
Summary of the method: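 Formulated radiotracer was kept in saline at room temperature; radiochemical purity was checked by analytical radio-HPLC over at least 6 h after preparation.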

[2] = Ratio of drug level in tumor to blood in C57BL/6J mouse harboring mouse B16-Bl6 cells at 9 to 12 MBq, iv after 3 hrs by PET analysis; assay type: ADME, organism-based
Summary of the method: (§1)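 Ex vivo biodistribution. C57BL/6J mice bearing subcutaneous B16Bl6 tumours (3x10⁵ cells, shoulder), day 10 or 14, received [18F]tracer iv (9-12 MBq). They were killed by CO₂ at 1, 2 or 3 h. Tumours and organs were excised, weighed and gamma-counted. Results are decay-corrected % ID/g; ratios are tumour over tissue. n=3-6 per group; mean ± SD.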

Brain [3] = experiment: Biodistribution in brain of C57BL/6J mouse harboring mouse B16-Bl6 cells at 9 to 12 MBq, iv after 3 hrs by PET analysis; assay type: ADME, organism-based; conditions: in vivo
Summary of the method: (§2)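 Ex vivo dissection in B16Bl6-bearing C57BL/6J mice (3x10⁵ cells s.c. right shoulder), done at day 10 or 14 after implantation. The ¹⁸F tracer was given i.v. at 9-12 MBq. Mice were killed by CO₂ at 1, 2 or 3 h. Tumor, organs and tissues were excised, weighed and gamma-counted, then decay-corrected and expressed as %ID/g. n=3-6 per group; mean ± SD.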

Heart = experiment: Biodistribution in heart of C57BL/6J mouse harboring mouse B16-Bl6 cells at 9 to 12 MBq, iv after 3 hrs by PET analysis; assay type: ADME, organism-based; conditions: in vivo; summary of the method: as §2
Pancreas [4] = experiment: Biodistribution in pancreas of C57BL/6J mouse harboring mouse B16-Bl6 cells at 9 to 12 MBq, iv after 3 hrs by PET analysis; assay type: ADME, organism-based; conditions: in vivo; summary of the method: as §2
Kidney = experiment: Biodistribution in kidney of C57BL/6J mouse harboring mouse B16-Bl6 cells at 9 to 12 MBq, iv after 3 hrs by PET analysis; assay type: ADME, organism-based; conditions: in vivo; summary of the method: as §2
Mus musculus [5] = experiment: Biodistribution in eyes of C57BL/6J mouse harboring mouse B16-Bl6 cells at 9 to 12 MBq, iv after 3 hrs by PET analysis; assay type: ADME, organism-based, Eye; conditions: in vivo; summary of the method: as §2
Brain [6] = experiment: Biodistribution in brain of C57BL/6J mouse harboring mouse B16-Bl6 cells at 9 to 12 MBq, iv after 2 hrs by PET analysis; assay type: ADME, organism-based; conditions: in vivo; summary of the method: as §2
Pancreas [7] = experiment: Biodistribution in pancreas of C57BL/6J mouse harboring mouse B16-Bl6 cells at 9 to 12 MBq, iv after 2 hrs by PET analysis; assay type: ADME, organism-based; conditions: in vivo; summary of the method: as §2
Spleen [8] = experiment: Biodistribution in spleen of C57BL/6J mouse harboring mouse B16-Bl6 cells at 9 to 12 MBq, iv after 2 hrs by PET analysis; assay type: ADME, organism-based; conditions: in vivo; summary of the method: as §2
Mus musculus [9] = experiment: Biodistribution in colon and feces of C57BL/6J mouse harboring mouse B16-Bl6 cells at 9 to 12 MBq, iv after 2 hrs by PET analysis; assay type: ADME, organism-based; conditions: in vivo; summary of the method: as §2
Stomach [10] = experiment: Biodistribution in stomach of C57BL/6J mouse harboring mouse B16-Bl6 cells at 9 to 12 MBq, iv after 2 hrs by PET analysis; assay type: ADME, organism-based; conditions: in vivo; summary of the method: as §2
Liver [11] = experiment: Biodistribution in liver of C57BL/6J mouse harboring mouse B16-Bl6 cells at 9 to 12 MBq, iv after 2 hrs by PET analysis; assay type: ADME, organism-based; conditions: in vivo; summary of the method: as §2
Zone of skin [12] = experiment: Biodistribution in skin of C57BL/6J mouse harboring mouse B16-Bl6 cells at 9 to 12 MBq, iv after 2 hrs by PET analysis; assay type: ADME, organism-based; conditions: in vivo; summary of the method: as §2
Bone [13] = experiment: Biodistribution in bones of C57BL/6J mouse harboring mouse B16-Bl6 cells at 9 to 12 MBq, iv after 2 hrs by PET analysis; assay type: ADME, organism-based, Bone element; conditions: in vivo; summary of the method: as §2
Nucleic Acid = experiment: Ratio of drug level in tumor to muscle in C57BL/6J mouse harboring mouse B16-Bl6 cells at 9 to 12 MBq, iv after 1 hr by PET analysis; assay type: ADME, organism-based; conditions: in vivo; summary of the method: as §1
Lung = experiment: Biodistribution in lung of C57BL/6J mouse harboring mouse B16-Bl6 cells at 9 to 12 MBq, iv after 1 hr by PET analysis; assay type: ADME, organism-based; conditions: in vivo; summary of the method: as §2
Spleen [14] = experiment: Biodistribution in spleen of C57BL/6J mouse harboring mouse B16-Bl6 cells at 9 to 12 MBq, iv after 1 hr by PET analysis; assay type: ADME, organism-based; conditions: in vivo; summary of the method: as §2
Mus musculus [15] = experiment: Biodistribution in cecum of C57BL/6J mouse harboring mouse B16-Bl6 cells at 9 to 12 MBq, iv after 1 hr by PET analysis; assay type: ADME, organism-based, Caecum; conditions: in vivo; summary of the method: as §2
Mus musculus [16] = experiment: Biodistribution in colon and feces of C57BL/6J mouse harboring mouse B16-Bl6 cells at 9 to 12 MBq, iv after 1 hr by PET analysis; assay type: ADME, organism-based; conditions: in vivo; summary of the method: as §2
Mus musculus [17] = experiment: Biodistribution in small intestine of C57BL/6J mouse harboring mouse B16-Bl6 cells at 9 to 12 MBq, iv after 1 hr by PET analysis; assay type: ADME, organism-based; conditions: in vivo; summary of the method: as §2
Stomach [18] = experiment: Biodistribution in stomach of C57BL/6J mouse harboring mouse B16-Bl6 cells at 9 to 12 MBq, iv after 1 hr by PET analysis; assay type: ADME, organism-based; conditions: in vivo; summary of the method: as §2
Zone of skin [19] = experiment: Biodistribution in skin of C57BL/6J mouse harboring mouse B16-Bl6 cells at 9 to 12 MBq, iv after 1 hr by PET analysis; assay type: ADME, organism-based; conditions: in vivo; summary of the method: as §2
Liver [20] = experiment: Biodistribution in liver of C57BL/6J mouse harboring mouse B16-Bl6 cells at 9 to 12 MBq, iv after 1 hr by PET analysis; assay type: ADME, organism-based; conditions: in vivo; summary of the method: as §2
Blood = experiment: Biodistribution in blood of C57BL/6J mouse harboring mouse B16-Bl6 cells at 9 to 12 MBq, iv after 1 hr by PET analysis; assay type: ADME, organism-based; conditions: in vivo; summary of the method: as §2
Bone [21] = experiment: Biodistribution in bones of C57BL/6J mouse harboring mouse B16-Bl6 cells at 9 to 12 MBq, iv after 1 hr by PET analysis; assay type: ADME, organism-based, Bone element; conditions: in vivo; summary of the method: as §2
Mus musculus [22] = experiment: Biodistribution in tumor of C57BL/6J mouse harboring mouse B16-Bl6 cells at 9 to 12 MBq, iv after 1 hr by PET analysis; assay type: ADME, organism-based, Neoplasm; conditions: in vivo; summary of the method: as §1
Mus musculus [23] = experiment: Ratio of drug level in tumor to bone in C57BL/6J mouse harboring mouse B16-Bl6 cells at 9 to 12 MBq, iv after 2 hrs by PET analysis; conditions: in vivo
Mus musculus [24] = experiment: Ratio of drug level in tumor to blood in C57BL/6J mouse harboring mouse B16-Bl6 cells at 9 to 12 MBq, iv after 2 hrs by PET analysis; conditions: tumour
Mus musculus [25] = experiment: Ratio of drug level in tumor to muscle in C57BL/6J mouse harboring mouse B16-Bl6 cells at 9 to 12 MBq, iv after 2 hrs by PET analysis; conditions: in vivo

SMILES	remaining at 6 h [1] [%]	Kp at 3 h [2]	Drug uptake (Brain [3]) [% ID/g]	Drug uptake (Heart) [% ID/g]	Drug uptake (Pancreas [4]) [% ID/g]	Drug uptake (Kidney) [% ID/g]	Drug uptake (Mus musculus [5]) [% ID/g]	Drug uptake (Brain [6]) [% ID/g]	Drug uptake (Pancreas [7]) [% ID/g]	Drug uptake (Spleen [8]) [% ID/g]	Drug uptake (Mus musculus [9]) [% ID/g]	Drug uptake (Stomach [10]) [% ID/g]	Drug uptake (Liver [11]) [% ID/g]	Drug uptake (Zone of skin [12]) [% ID/g]	Drug uptake (Bone [13]) [% ID/g]	Ratio (Nucleic Acid)	Drug uptake (Lung) [% ID/g]	Drug uptake (Spleen [14]) [% ID/g]	Drug uptake (Mus musculus [15]) [% ID/g]	Drug uptake (Mus musculus [16]) [% ID/g]	further results
CCN(CCNC(=O)c1cnc2cc(I)ccc2n1)CCOCCOCCOCCOCCOCCOCCOCC[18F]	> 99	5.27	1.72	3	1.81	2.6	13.43	1.03	1.56	2.38	8.14	7.35	2.31	0.94	2.13	9.48	1.75	2.35	6.37	7.39	Drug uptake (Mus musculus [17]): 16.68 % ID/g; Drug uptake (Stomach [18]): 5.87 % ID/g; Drug uptake (Zone of skin [19]): 1.22 % ID/g; Drug uptake (Liver [20]): 2.02 % ID/g; Drug uptake (Blood): 1.15 % ID/g; Drug uptake (Bone [21]): 1.82 % ID/g; Drug uptake (Mus musculus [22]): 9.81 % ID/g; Ratio (Mus musculus [23]): 2.75; Ratio (Mus musculus [24]): 4.01; Ratio (Mus musculus [25]): 5.75
CCN(CCNC(=O)c1cnc2cc(I)ccc2n1)CCOCCOCCOCC[18F]	> 99	14.4	1.37	2.32	1.33	2.19	17.96	1.39	1.33	2.88	6.05	2.48	1.88	1.51	1.96	12.12	1.86	3.72	7.27	7.17	Drug uptake (Mus musculus [17]): 7.58 % ID/g; Drug uptake (Stomach [18]): 4.41 % ID/g; Drug uptake (Zone of skin [19]): 1.44 % ID/g; Drug uptake (Liver [20]): 2.56 % ID/g; Drug uptake (Blood): 1.42 % ID/g; Drug uptake (Bone [21]): 1.4 % ID/g; Drug uptake (Mus musculus [22]): 14.05 % ID/g; Ratio (Mus musculus [23]): 7.13; Ratio (Mus musculus [24]): 12.19; Ratio (Mus musculus [25]): 14.46
